Assay results taken from ChEMBL document CHEMBL4513216, “Probing the Open Global Health Chemical Diversity Library for Multistage-Active Starting Points for Next-Generation Antimalarials” (ACS Infect Dis, 2020).

Assay: Toxicity liver stage against HepG2, at 10uM
Assay type: cell-based
Parameters: test concentration 10 uM, cell line HepG2-A16-CD81EGFP
Settings: human, HepG2-A16-CD81EGFP cells; read-out: INHIBITION
Method in brief: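 Uninfected HepG2-A16-CD81EGFP cells, 3 × 10^3 per well, 1536-well, plated on prespotted compound at 10 μM final, parasite-free screening media added to match infected plates; puromycin 10 μM positive, DMSO 0.5% negative; run in parallel with 48 h PbLuc assay at 37 °C, 5% CO2; viability by CellTiter-Glo luminescence, normalized to controls.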

| SMILES | cytotoxicity at 10 µM [%] |
| --- | --- |
| CCc1ncc(C(=O)c2ccc(OC)cc2)n1C | 14.5 |
| CN1CCCCc2c1nc1c(c2N)CCCC1 | -0.675 |
| N[C@@H](Cc1ccccc1)c1nnc(S(=O)(=O)Cc2ccccc2)o1 | 13.3 |
| CNC(=O)NC(=O)CSc1ccc2c(c1)CCC2 | 19.6 |
| CN1C[C@H](O)[C@]2(CCN(Cc3ccc(F)c(F)c3)C2)S1(=O)=O | -1.42 |
| CCCNC(=O)Cn1c(-n2nc(C)cc2C)nc(CCC)cc1=O | 8.94 |
| COc1ccc(CC(=O)NCC(O)c2sccc2C)cc1OC (stereo not drawn) | 11.4 |
| c1ccc2c(c1)CCN(c1nc(N3CCOCC3)c3nn[nH]c3n1)C2 | 11.6 |
| CN(C)C(=O)CN1CCC2(CCN(C(=O)N3CCCC3)CC2)C1=O | 2.7 |
| NC(=O)N1CCC2(CC1)CC(=O)N(CC1CCCO1)c1ccccc12 (stereo not drawn) | 5.56 |
| O=C(c1ccsc1)N1CCc2nnc(COc3cncnc3)n2CC1 | 1.72 |
| Cc1cccc(CN2C[C@@H]3OCCN(S(=O)(=O)N(C)C)[C@@H]3C2)n1 | 11.2 |
| COC1COC2(CCN(C(=O)c3cscn3)CC2)C1 (stereo not drawn) | 6.13 |
| CN(Cc1cccnc1)C1CC2(CCN(C(=O)c3ccnnc3)CC2)C1 | 5.41 |
| COCCO[C@@H]1CCN(C(=O)c2ccnnc2)[C@H]1Cc1cnn(C)c1 | 7.6 |
| COCCN1C[C@@H]2CN(c3ncc(F)cn3)C[C@@H]2C1=O | 9.49 |
| O=C(O)c1nnn(-c2ccccc2)c1-c1ccncc1 | 2.33 |
| CN(C)CCNC(=O)c1sccc1N(C)S(=O)(=O)c1ccc(Cl)cc1 | 2.38 |
| Cn1c(=O)c2c(n3ncnc13)NC(=O)CC2c1ccc(F)cc1 (stereo not drawn) | 5.64 |
| Cc1cccc(NC(=O)C(C)Oc2ccc3c(c2)OCO3)n1 (stereo not drawn) | -9.25 |
| CCOc1ccc(NC(C)=O)cc1S(=O)(=O)Nc1cc(C)on1 | -4.13 |
| COCCNC(=O)c1nnc2ccc(N3CCOCC3)cc2n1 | 10.8 |

| SMILES | cytotoxicity at 10 µM [%] |
| --- | --- |
| Cc1nn(C)c2c(NC3CCCC3)nc(C3CC3)nc12 | -0.801 |
| CC(=O)c1c(C)nn(S(=O)(=O)c2ccc(F)cc2)c1C | 3.25 |
| Cc1n[nH]c(C)c1CCC(=O)N1CCC(O)(CN2CCOCC2)C1 (stereo not drawn) | 3.38 |
| N#CC1(C(=O)N2CCOC(c3ccc(F)cc3)C2)CCCC1 (stereo not drawn) | -3.3 |
| Cc1cc(NC(=O)N2CCN(C)CC2C)n(CCC#N)n1 (stereo not drawn) | 2.35 |
| CC(CCc1ccc(F)c(F)c1)NS(=O)(=O)Cc1ccon1 (stereo not drawn) | -7.97 |
| N#Cc1ncn(CCS(=O)(=O)c2ccc(Cl)cc2)n1 | -6.74 |
| O=C(CCc1ccsc1)Nc1ccnn1C1CCS(=O)(=O)C1 (stereo not drawn) | 9.01 |
| Cc1nccn1-c1ccc(C(C)NCc2cccn2C)cc1 (stereo not drawn) | 8.61 |
| Cc1cc(NC(=O)CCNC(C)(C)c2nc(C)c(C)s2)no1 | 11.7 |
| Cc1nc2cc(=O)[nH]n2c(C)c1CC(=O)Nc1cn[nH]c1 | 6.13 |
| O=S(=O)(Cc1ccccc1)c1nnc(N2CCCC2)s1 | -6.27 |
| Cc1cc(C)cc(OCC(O)CN2CCN(c3nccs3)CC2)c1 (stereo not drawn) | -7.32 |
| Cc1cnn(CC2CCCCN2CC(=O)N(C)Cc2ccc(C)o2)c1 (stereo not drawn) | 10.6 |
| Cc1cn2c(n1)CCC(NC(=O)CCCOCc1ccccc1)C2 (stereo not drawn) | -3.55 |
| CC1Cc2ccccc2N1Cc1occc1C(=O)NCC(=O)N(C)C (stereo not drawn) | 8.13 |
| CSCC(CCO)NC(=O)Nc1ccc(Br)cc1 (stereo not drawn) | -12.2 |
| CC(NCc1ccncc1)c1cc2c(cc1Br)OCCO2 (stereo not drawn) | -1.41 |
| N#Cc1ccc(NCc2cccc(OCC3CCCO3)c2)nc1 (stereo not drawn) | 1.25 |
| CC(c1nc(C2CC2)no1)N(C)Cc1cccc(F)c1 (stereo not drawn) | -5.43 |
| Cc1nn(C)c(C)c1NC(=O)Nc1cccnc1N1CCCC1 | 7.31 |
| CN(Cc1cccs1)c1nc2c(cnn2C(C)(C)C)c(=O)[nH]1 | 9.75 |

| SMILES | cytotoxicity at 10 µM [%] |
| --- | --- |
| CC1CN(C)CCN1C(=O)c1cnc2onc(CC(C)(C)C)c2c1 (stereo not drawn) | -1.6 |
| Cc1cccc(C2(C(=O)NS(=O)(=O)c3cnn(C)c3)CCCC2)c1 | -3.62 |
| NC(=O)NC(CC(=O)NCCc1ccc(F)cc1)c1ccccc1 (stereo not drawn) | -2.39 |
| CCCNC(=O)CSCc1ccc(S(=O)(=O)N(C)C)o1 | 9.8 |
| Fc1ccc(OCCNC2CCN(Cc3ccccn3)CC2)c(F)c1 | -3.26 |
| CCC(C(=O)Nc1ccc2c(C)n[nH]c2c1)N1CCCC1=O (stereo not drawn) | -48.9 |
| Cc1ccc(C(NC(=O)Cc2nc3ncccn3n2)C2CC2)cc1 (stereo not drawn) | 5.06 |
| CCCN(CCC)S(=O)(=O)N(C)Cc1ccncc1 | 12.2 |
| Cc1oc(-c2ccsc2)nc1CNCCn1cccn1 | -3.36 |
| Cc1nccn1Cc1cccc(CNC(=O)c2ccn(C)c(=O)c2)c1 | 5.82 |
| c1ccc(COC2CCN(c3cncc(-n4cccn4)n3)CC2)cc1 | -9.18 |
| CC(c1ccc(Cl)cc1)N1CCN(CCNS(C)(=O)=O)CC1 (stereo not drawn) | -15.3 |
| CCn1nnc2c1C(COCC(=O)N(C)C)CN(Cc1ccoc1)C2 (stereo not drawn) | -2.98 |
| Cc1ccc(CN2CC[C@H]3CO[C@H](CN(C)C)[C@H]3C2)o1 | -114 |
| COCC(=O)NC1CC2(CCN(CCN(C)C)CC2)c2ccccc21 (stereo not drawn) | -113 |
| Cc1cc(C(=O)N2CC[C@H]3[C@@H]2CCC(=O)N3c2ccccc2)no1 | -113 |
| N[C@H]1CN(CCCOc2ccccc2)C[C@@H]1C1CC1 | 0.147 |
| O=C1CCC(C(=O)N2CCOC(Cc3cccc4ccccc34)C2)=NN1 (stereo not drawn) | -3.86 |
| O[C@H]1CCCC[C@@H]1N1CCN(CCCc2ccc3c(c2)OCO3)CC1 | -3.69 |
| COCCCN1C(=O)CC[C@H]2CN(Cc3ccc4nonc4c3)CC[C@H]21 | 2.46 |
| CC(=O)NCc1cc2n(n1)CCN(Cc1ccccc1OC(F)(F)F)C2 | -2.84 |
| CCc1cnc(NCCS(=O)(=O)CC(C)C)nc1 | -13 |

| SMILES | cytotoxicity at 10 µM [%] |
| --- | --- |
| CC[C@H]1CN(C(=O)c2ccc(-n3cnnc3)nc2)CC[C@@]1(C)O | -11.9 |
| Cc1ncc(CN2CCC3(CCCN(CC4CCC4)C3)C2)cn1 (stereo not drawn) | -6.7 |
| CC(C)CN(Cc1ccccn1)Cc1ccccc1OCC(=O)O | -12.7 |
| CC(C)N1CCC(C(=O)N2CCc3c(nc(CC4CC4)[nH]c3=O)C2)CC1 | -4.92 |
| c1ccc(Cc2nc(CNC3CCC4(CCNCC4)CC3)no2)cc1 | -17 |
| O=c1c2cccc(C(F)(F)F)c2ncn1C1CCNC1 (stereo not drawn) | -38.3 |
| CNS(=O)(=O)c1ccc(CN2CCC(c3ccncc3)CC2)cc1 | 10 |
| CC(C)(C)N1CC(C(=O)NCc2cn3cccnc3n2)CC1=O (stereo not drawn) | -0.591 |
| COc1cc(NCC(c2ccccn2)N(C)C)ncn1 (stereo not drawn) | -57.4 |
| CSCC[C@H](NC(C)=O)C(=O)N(C)Cc1ccc(-n2cccn2)cc1 | -122 |
| Cc1cnc(C(=O)N[C@H]2CN(CCS(C)(=O)=O)C[C@@H]2C2CC2)cn1 | 17.6 |
| COc1ccc(C(=O)N2CC[C@](C)(O)[C@H](C)C2)cc1N1CCOCC1 | 14.9 |
| c1cn(CCNc2nc(NC3CC3)nc3c2CCNCC3)nn1 | -52.8 |
| Cn1ncc2c(N[C@@H]3CS(=O)(=O)C[C@H]3O)nc(C(C)(C)C)nc21 | -1.32 |
| CCc1cc(N[C@@H](CO)C(N)=O)n2nc(C)c(C)c2n1 | -13.4 |
| CCC[C@@H]1CN(Cc2cc3c(cc2OC)OCCO3)C[C@H]1C(=O)O | -9.47 |
| Cc1ccc(CCN[C@@H]2c3ccccc3C3(CCNCC3)[C@H]2O)s1 | -2.72 |
| O[C@]12CCNC[C@H]1CN(c1nccc3ccccc13)CC2 | 12.3 |
| CCNc1nc(C)c(C(=O)N2CCC(C(O)Cc3ccccc3)CC2)s1 (stereo not drawn) | 13.5 |
| O=C(Cn1ccnc1)N1C[C@@H]2CC[C@H](Oc3ccccc3Cl)[C@@H]2C1 | 11.9 |
| Cc1ccc(C(=O)N2CCCC(c3cc(C(F)(F)F)[nH]n3)C2)o1 (stereo not drawn) | 5.77 |
| CC(C)Oc1ncccc1CNC(=O)N1CCC1 | -7.6 |

| SMILES | cytotoxicity at 10 µM [%] |
| --- | --- |
| CCc1noc(CN2CCN(C(=O)C3CC3)CC2)n1 | -1.88 |
| Cc1ccc(C(=O)N2CCN(Cc3ccc(C#N)cc3)CC2)n1C | -9.65 |
| Cc1ccc(-c2nc(CN3CCn4c(nnc4C4CC4)C3)co2)c(C)c1 | -24.7 |
| O=C(c1ccc2nncn2c1)N1CCCCC1Cn1cccn1 (stereo not drawn) | -3.11 |
| O=C(CN1C=Nc2ccccc2S1(=O)=O)NCCc1cccs1 | -8.55 |
| Cc1cc(CN2CCOC(CN(C)C)C2)no1 (stereo not drawn) | -0.759 |
| Cc1nc(C2CCCN2CCCS(=O)(=O)N(C)C)no1 (stereo not drawn) | -4.69 |
| Cc1nn(C)c(C)c1CC(=O)N1CCC(Nc2cccnn2)CC1 | -8.8 |
| CN(C(=O)Cc1c[nH]c2ccccc12)C1CCN(c2ccccn2)CC1 | 9.36 |
| Cc1ccc(C(=O)N2CCCC(NC(=O)C(C)C)C2)c(O)c1 (stereo not drawn) | -7.84 |
| CC1CCN(C(=O)[C@@H]2C[C@@H]3CCN(Cc4nccs4)C[C@H]3O2)CC1 | -107 |
| O=C(C[C@@H]1COC[C@H]2CN(CC3CC3)C[C@@H]12)NCc1cccnc1 | 9.21 |
| O=C(NC1CCC1)[C@@H]1CCO[C@@H]2CCN(C3CCCC3)C[C@@H]21 | 11.4 |
| CS(=O)(=O)NCc1cncc2c1CCN(CC1CCOC1)C2 (stereo not drawn) | 12.7 |
| Cc1cc(C)n(CC(=O)NC(Cc2ccsc2)c2ccccn2)c(=O)n1 (stereo not drawn) | -1.91 |
| O=C(Cc1cccnc1)N1CCC2(CC1)CCN(C1CCOC1)C2 (stereo not drawn) | -2.52 |
| COCC(=O)N1CCC(c2nc3ccc(-c4ccncc4)cn3n2)CC1 | 10.2 |
| Cc1cnc(C(=O)N2CCC3(CCN3Cc3ccc(F)cc3)C2)cn1 (stereo not drawn) | -104 |
| COCCN1CCC2(CC1)CC(NC(=O)CN(C)C)c1ccccc1O2 (stereo not drawn) | 0.169 |
| Cn1cc(CN2C[C@H](N3CCOCC3)[C@@H]3OCCC[C@@H]32)cn1 | 5.02 |
